Article PMC4496304 (Environmental science & technology, 2015)
Entries after “also recorded” stand apart in the source; their conditions may differ. Structures can show the parent of a compound that is named as a salt. Where two headings read alike, the source gives them in different places. Marks after values point to notes of the source that are not given here.

How the values were obtained:
[1] = assay type: in vivo, male Sprague-Dawley rats
Method in brief: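 Single tail-vein injection in male rats (247 ± 8 g, 7-day acclimatization): 2 mM dosing solution in 5% (v/v) DMSO/sterile saline, 575 μg/kg; vehicle-injected controls. Killed by CO2 and cervical dislocation ~3 min, 1 h or 24 h post-dose (n = 6). Feces and intestinal contents came from rats held 24 h in metabolism cages. Tissues homogenized in 4 volumes water (liver: 20% acetonitrile). Analysis by negative-ion LC-ESI-MS/MS with internal standard.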

human transthyretin = settings: cited from earlier work
[2] = Stability of 4-PCB 11 sulfate in rat urine; assay type: in vitro ADME; settings: 24 hours at 25 °C (experiments not shown)
[3] = PCB 11 and its metabolites, rat, cited from earlier work
[4] = 3min, iv 575 μg/kg, assuming total dose 142 μg
[5] = 24 hours, iv 575 μg/kg, assuming total dose 142 μg
[6] = 1 hour, iv 575 μg/kg, assuming total dose 142 μg

## O=S(=O)(O)Oc1ccc(-c2cccc(Cl)c2)cc1Cl [4-PCB 11 sulfate, 3,3′-dichloro-4′-sulfooxy-biphenyl]
[1]; 1 hour, all samples examined
  Fraction of 4-PCB 11 sulfate not recoverable: about two thirds
[1]; after 24 hours of exposure
  4-PCB 11 sulfate concentrations in tissues and fluids examined: below the LOD
[1]; after one hour
  Observable 4-PCB 11 sulfate levels as fraction of the initial dose: about one third
[1]; bile collected during 1 hour after injection, bile duct-cannulated rats, iv
  4-PCB 11 sulfate in bile: 34 ± 3.9 µg
[1]; brain weight, exposed rats
  Fluid or Tissue (ml or g): brain, exposed animals: 1.69 ± 0.07 ml or g
[1]; [4]
  % of total dose in brain: 0.6 ± 0.2%
  % of total dose in kidneys: 8.7 ± 2.4%
  % of total dose in liver: 47 ± 15%
  % of total dose in lungs: 3.9 ± 1%
[1]; 3min, iv 575 μg/kg, rat
  4-PCB 11 sulfate in brain: 0.8 ± 0.3 µg
  4-PCB 11 sulfate in kidneys: 12 ± 3.4 µg
  4-PCB 11 sulfate in liver: 67 ± 21 µg
  4-PCB 11 sulfate in lungs: 5.6 ± 1.4 µg
[1]; 1 hour, iv 575 μg/kg, rat, detectable only in three samples
  4-PCB 11 sulfate in brain: 0.9 ± 0.9 ^c μg
[1]; [5]
  % of total dose in brain: 0%
  % of total dose in kidneys: 0%
  % of total dose in liver: 0%
  % of total dose in lungs: 0%
  % of total dose in serum: 0%
[1]; 24 hours, iv 575 μg/kg, rat
  4-PCB 11 sulfate in brain: < LOD
  4-PCB 11 sulfate in liver: < LOD
  4-PCB 11 sulfate in lungs: < LOD
  4-PCB 11 sulfate in serum: < LOD
[1]; feces, 24 hours, iv 575 μg/kg, assuming total dose 142 μg
  % of total dose in feces: 0%
[1]; feces, 24 hours, iv 575 μg/kg, rat
  4-PCB 11 sulfate in feces: did not contain detectable levels; also recorded: undetectable; also recorded: < LOD
[1]; intestinal contents, 24 hours, iv 575 μg/kg, assuming total dose 142 μg
  % of total dose in intestinal contents: 0%
[1]; intestinal contents, 24 hours, iv 575 μg/kg, rat
  4-PCB 11 sulfate in intestinal contents: did not contain detectable levels; also recorded: undetectable; also recorded: < LOD
[1]; kidneys weight, exposed rats
  Fluid or Tissue (ml or g): kidneys, exposed animals: 1.86 ± 0.16 ml or g
[1]; [6]
  % of total dose in kidneys: 1.1 ± 0.5%
  % of total dose in liver: 2 ± 1%
  % of total dose in lungs: 0.4 ± 0.4%
  % of total dose in serum: 2.1 ± 1.2%
[1]; 1 hour, iv 575 μg/kg, rat
  4-PCB 11 sulfate in kidneys: 1.6 ± 0.7 µg
  4-PCB 11 sulfate in liver: 2.9 ± 1.4 µg
  4-PCB 11 sulfate in lungs: 0.6 ± 0.6 µg
  4-PCB 11 sulfate in serum: 3.0 ± 1.6 µg
[1]; liver weight, exposed rats
  Fluid or Tissue (ml or g): liver, exposed animals: 10.6 ± 0.94 ml or g
[1]; lungs weight, exposed rats
  Fluid or Tissue (ml or g): lungs, exposed animals: 1.3 ± 0.18 ml or g
[1]; rat, iv
  Blood brain barrier crossing (detection in brain tissue): ability to cross the blood brain barrier
[1]; rat, iv 575 μg/kg
  Organ weights, exposed versus control animals: no significant differences
[1]; 3min, iv 575 μg/kg, assuming total dose 142 μg per animal
  % of total dose in serum: 35 ± 8.5%
[1]; 3min post-injection, iv 575 μg/kg, rat
  4-PCB 11 sulfate in serum: 50 ± 12 µg
[1]; urine, 24 hours collection, iv 575 μg/kg, assuming total dose 142 μg
  % of total dose in urine: 3.7 ± 1.8%
[1]; urine, 24 hours collection, iv 575 μg/kg, rat
  4-PCB 11 sulfate in urine: 5.3 ± 2.5 µg
Human transthyretin
  Affinity for transthyretin (T4 binding sites): affinity comparable to the physiological ligand, thyroxine; also recorded: among the most potent ligands
[2]
  Stability in rat urine: stable

## Clc1cccc(-c2cccc(Cl)c2)c1 [PCB 11, 3,3′-dichlorobiphenyl]
[3]; liver
  t1/2 clearance from liver: 2.1 h
[3]; lungs
  t1/2 clearance from lungs: 1.9 h
[3]; serum
  t1/2 clearance from serum: 1.8 h
